Assay outcomes deposited in PubChem by Broad Institute.
dFosB act – mouse delta FosB homodimer activation; purified delta FosB, TAMRA-CDK5 oligo fluorescence polarization; percent of positive-control signal above neutral wells; P13346; activation, % at 25 µM; 340,000 tested, 0.99% active; AID 493131;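 active = mean activation above about 17%, with every replicate also reaching it, limit read from the data, passing the limit was not always enough; inconclusive = only one of the two conditions met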
Target sequence (P13346 whole entry, looked up): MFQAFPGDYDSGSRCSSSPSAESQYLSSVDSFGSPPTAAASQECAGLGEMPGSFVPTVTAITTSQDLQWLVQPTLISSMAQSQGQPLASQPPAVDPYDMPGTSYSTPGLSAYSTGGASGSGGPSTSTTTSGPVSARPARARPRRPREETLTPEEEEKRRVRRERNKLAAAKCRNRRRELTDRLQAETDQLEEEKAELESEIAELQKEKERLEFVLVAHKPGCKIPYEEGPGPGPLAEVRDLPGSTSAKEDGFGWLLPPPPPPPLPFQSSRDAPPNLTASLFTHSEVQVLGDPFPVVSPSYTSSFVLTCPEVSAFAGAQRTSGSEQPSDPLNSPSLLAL
Rtt109 HAT inh – blocks Candida albicans Rtt109/Vps75 acetyltransferase activity; inhibition, % at 34.9 µM; 330,000 tested, 0.16% active; purified Rtt109/Vps75, ThioGlo CoA-SH fluorescence, 4 h; Q5AAJ8;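 active = inhibition of at least 50% in every replicate; inconclusive = best replicate reaches 50% inhibition but some replicates fall short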
Target sequence (Q5AAJ8 whole entry, looked up): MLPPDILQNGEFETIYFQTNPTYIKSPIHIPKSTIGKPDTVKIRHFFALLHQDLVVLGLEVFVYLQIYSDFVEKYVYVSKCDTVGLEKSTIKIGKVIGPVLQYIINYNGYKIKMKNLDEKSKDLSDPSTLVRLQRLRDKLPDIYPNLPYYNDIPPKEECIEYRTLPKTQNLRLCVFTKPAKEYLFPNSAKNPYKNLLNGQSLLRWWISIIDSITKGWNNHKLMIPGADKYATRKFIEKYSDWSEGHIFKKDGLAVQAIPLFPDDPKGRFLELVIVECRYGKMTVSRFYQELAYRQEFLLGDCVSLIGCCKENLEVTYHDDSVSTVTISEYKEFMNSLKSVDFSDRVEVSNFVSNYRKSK
GSIS activator – GLuc luminescence reporter in INS-1E cells, primary screen for activators of glucose-dependent secretion of insulin | INS-1E GLuc reporter insulin secretion, 2-3 h | activation, % at 16.6 µM | 370,000 tested, 0.61% active | AID 743287;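 active = lowest replicate activation of at least 40%, so every replicate reaches that level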;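 also: 0% = median of neutral control wells and 100% = median of IBMX positive control wells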
HIV Env fusion – inhibitors of HIV Env-mediated cell fusion. HeLa-JRFL Env/CEM21 cell fusion, luciferase. inhibition, % at 12.3 µM. 360,000 tested, 1.1% active;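 active = mean replicate inhibition score of at least 50 and every replicate individually at or above 50; inconclusive = only one of the two criteria met; inactive = mean below 50 and not all replicates reaching 50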;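 also: 0% = plate neutral controls and 100% = maraviroc near 300 nM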
Cneo AK release – causes C. neoformans cell lysis. adenylate kinase release luminescence, 4 h; normalised: neutral wells 0, clomiphene wells 100. lysis activity, % at 15 µM. 360,000 tested, 0.2% active. AID 651654;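 active = mean lysis activity across replicates of at least 80%, whatever share of replicates individually reach that level; inactive = mean lysis activity below 80%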
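Schedule: static 4 h at 37 °C with compound, 1 h detection; system: C. neoformans cells; benchmarks: Clomiphene as positive control; buffer or medium: fresh YPD medium; measure: luminescence rise reflecting yeast cell lysis; measured by: luminescent adenylate kinase detection reagent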
miR122 inh – miR-122 inhibition in Huh7 cells | 340,000 tested, 0.3% active | Huh7 miR-122 Renilla luciferase sensor, 48 h; neutral wells = 0, positive control = 100 | activation (reporter increase), % at 12.5 µM;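 active = mean replicate activation score at least 90 and every replicate individually at or above 90; inconclusive = only one of the two criteria met; inactive = neither criterion met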;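 also: higher luciferase means less miR-122 activity so hits act as miR-122 inhibitors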
* = called active by the depositor; u = inconclusive; x = no result shown; [ ] = dose if it differs, or a comment. Shown are actives, neighbours in structure and some others; about 2.4% of the full set was active somewhere.

SMILES	dFosB act	Rtt109 HAT inh	GSIS activator	HIV Env fusion	Cneo AK release	miR122 inh
CCS(=O)(=O)Nc1ccc2c(c1)C(=O)N(C)C[C@@H](OC)[C@H](C)CN(Cc1ccccn1)[C@H](C)CO2	x	x	0	-9[16.7 µM]	48	x
COc1ccc(CN(C)C[C@H]2Oc3ccc(NC(=O)Cc4cn(C)c5ccccc45)cc3CC(=O)N([C@H](C)CO)C[C@@H]2C)cc1	x	x	-10	x	x	x
COC(=O)C[C@@H]1CC[C@@H]2[C@H](COc3ccc(NS(=O)(=O)c4cccc(F)c4)cc3C(=O)N2C)O1	x	x	-3	0[16.7 µM]	-19	2[16.7 µM]
CCNC(=O)[C@H]1[C@H](CO)[C@H]2Cn3c(ccc(-c4ccc(F)cc4)c3=O)[C@@H]1N2Cc1ccccc1F	x	x	-21	x	-2	-8[16.7 µM]
Cn1cc(CCNCc2cn[nH]c2-c2ccc(-c3ccccc3)cc2)cn1	-3	-6	14	-3	-3	-5
CC(C)CN(C(=O)COC(=O)CN1C(=O)c2ccccc2C1=O)c1c(N)n(Cc2ccccc2)c(=O)[nH]c1=O	-17	13	-7	-7	x	-10
Cc1cc(Br)ccc1Nc1nc(N)nc(N)c1N=O	-6	-1	x	56*	0	-1
CCCNC(=O)N[C@H]1C=C[C@H](CC(=O)NC2CCC2)O[C@H]1CO	x	x	0	-3[16.7 µM]	-1	x
Cc1ccc(S(=O)(=O)N(C)C[C@@H]2OCCCC[C@@H](C)Oc3ccc(NC(=O)Nc4ccc(C(F)(F)F)cc4)cc3C(=O)N([C@H](C)CO)C[C@H]2C)cc1	x	x	14	57*[16.7 µM]	-3	-7[16.7 µM]
CCN(CC)c1ccc(/C=N/NC(=O)c2nnn(-c3nonc3N)c2C(C)C)c(O)c1	-8	1	3	62*	1	10
O=C(NCCNS(=O)(=O)c1ccc(Cl)cc1)c1cc(OCC(F)(F)F)ccc1OCC(F)(F)F	-6	1	x	125*	3	13
CC(=O)Nc1cccc2c1O[C@H](CN(C)C(=O)OC(C)(C)C)[C@@H](C)CN(C)C2=O	x	x	0	x	x	x
O=C(NCCN1CCCCC1)[C@H]1N[C@H]2c3ccc(-c4ccncc4)c(=O)n3C[C@H]2[C@@H]1CO	x	x	16	x	98*	10[16.7 µM]
CO[C@H]1CN(C)C(=O)c2ccc(NC(=O)C3CCC3)cc2OC[C@@H](C)N(CC2CCCCC2)C[C@@H]1C	x	x	-39	58*[16.7 µM]	-1	x
COC(=O)c1cc2ccccc2c([N+](=O)[O-])c1O	8	-3	55*	-2	1	4
CC(C)NC(=O)N(C)C[C@H]1OCCCC[C@@H](C)Oc2ccc(NC(=O)CCC(F)(F)F)cc2C(=O)N([C@@H](C)CO)C[C@H]1C	x	x	19	-7[16.7 µM]	-1	4[16.7 µM]
COc1ccc2c3c(n(C)c2c1)[C@@H](CO)N(C(=O)CC1CC1)CC31CCN(C(=O)CC2CC2)CC1	x	x	-1	-13[16.7 µM]	x	x
O=C(C1CC1)N1[C@H](CO)[C@@H]2c3ccccc3N(S(=O)(=O)c3ccc(F)cc3)C[C@@H]21	x	x	-4	x	-3	0[16.7 µM]
COc1ccccc1C(=O)N1C[C@@H]2[C@H](c3ccccc31)[C@@H](CO)N2C(=O)C1CCCC1	x	x	-4	x	-3	-20[16.7 µM]
Cc1ccc(-c2csc(NC(=O)C3CCN(S(=O)(=O)c4cccs4)CC3)n2)cc1	-2	-4	-36	63*	x	x
CC(=NNC(=S)Nc1ccccc1Cl)c1ccccn1	-14	-4	-1	63*	x	13
COc1ccc(-c2cnc3c(-c4ccc(F)cc4)cnn3c2N)cc1	-11	4	-7	-84	3	2
Cc1ccc(C)c(CSc2nnc(-c3cccnc3)o2)c1	-8	-5	x	-18	-7	356*
C[C@H](CO)N1C[C@H](C)[C@H](CN(C)CC2CC2)Oc2ccc(NC(=O)Nc3ccc4c(c3)OCO4)cc2CC1=O	x	x	-8	65*[16.7 µM]	-3	3[16.7 µM]
C[C@@H]1CN([C@@H](C)CO)C(=O)c2cccc(NC(=O)Nc3ccc(C(F)(F)F)cc3)c2O[C@H]1CN(C)Cc1ccc(Cl)c(Cl)c1	x	x	44*	85*[16.7 µM]	3	0[16.7 µM]
SMILES	dFosB act	Rtt109 HAT inh	GSIS activator	HIV Env fusion	Cneo AK release	miR122 inh
CCCOc1ccc(/C=N/Nc2cc(N3CCOCC3)ncn2)c(O)c1	-8	3	7	67*	-1	x
Cc1cccc(/C=N/NC(=O)c2ccc(NC(=O)c3ccc(F)cc3)cc2)n1	-5	0	16	-9	1	5
CCOC(=O)c1c(CS(=O)(=O)c2ccccc2)n(C)c2cc(Br)c(O)cc12	-1	0	x	31	0	1
COc1ccc(NC(=O)Cc2c(SC)c3ccccc3n2Cc2ccccc2)cc1	0	-2	97*	-7	x	x
COCCNC(=O)C[C@@H]1C[C@H]2c3cc(NC(=O)C4CCC4)ccc3O[C@H]2[C@H](CO)O1	x	x	2	-2[16.7 µM]	-15	2[16.7 µM]
CC(=O)N1CCN(CCN2C(C)=CC(=C(C#N)C#N)C=C2C)CC1	0	-4	6	9	-1	-4
COC(=O)c1c(NC(=O)c2ccccc2)sc(C(N)=O)c1C	-20	-22	4	-5	x	x
CC(C)C[C@H]1CN([C@@H](Cc2ccc(O)cc2)CN2CCC[C@H]2CN2C(=O)C(=O)NC[C@@H]2Cc2ccc(O)cc2)C(=O)C(=O)N1CCc1ccccc1	x	x	44*	60*	x	x
CC(C)CC#Cc1ccc2c(c1)O[C@@H](CN(C)Cc1ccc(C(=O)O)cc1)[C@H](C)CN([C@@H](C)CO)S2(=O)=O	x	x	-18	-10[16.7 µM]	54	x
CCc1ccc2nc(N(CCN(C)C)C(=O)c3ccc4ccccc4c3)sc2c1	22*	8	x	x	0	-4
Cc1noc(C)c1NC(=O)Nc1cccc2c1O[C@@H](CN(C)S(=O)(=O)c1cn(C)cn1)[C@H](C)CN([C@@H](C)CO)C2=O	x	x	12	x	0	-1[16.7 µM]
CCC(=O)N1[C@H](CO)[C@@H](c2ccc(-c3ccc(C#N)cc3)cc2)C12CN(C(C)=O)C2	x	x	25	x	x	x
COc1ccc(-c2cc(=O)oc3cc(OC(=O)C4CCCCC4)c(Cl)cc23)cc1	-10	-7	-2	66*	x	x
O=C(C[C@H]1C=C[C@@H](NC(=O)Nc2ccccc2F)[C@@H](CO)O1)NCc1ccc(-c2ccccc2)cc1	x	x	-24	84*[16.7 µM]	x	x
CCCNC(=O)N(C)C[C@H]1Oc2ncc(C#CC3CCCCC3)cc2C(=O)N([C@@H](C)CO)C[C@@H]1C	x	x	-14	5[16.7 µM]	109*	10[16.7 µM]
CCN(C[C@H]1N[C@@](C)(C(=O)OC)[C@H]2C(=O)N(Cc3ccccc3)C(=O)[C@@H]12)C(=O)Nc1ccccc1	-7	8	23	127*	1	x
CCCc1nnc(NC(=O)CCS(=O)(=O)c2ccccc2)s1	-1	14	15	2	2	-4
